Shown is part of a subset that was picked to be rich in hits.
GAA850 FXN act: activators of GAA850 frataxin (FXN) promoter | HEK293 lucGAA850 FXN promoter luciferase reporter, 24 h; percent of 10 µM SAHA response | activation, % at 6 µM | actives 0.56% (n = 360,000) | AID 540364;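 active = activation above the average of all compounds screened plus 3 SD, cutoff fixed separately per campaign, cut at about 7.5% in these data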
CHOP UPR activ: apoptotic UPR (CHOP) activation; CHO-CHOP luciferase reporter, luminescence; percent of tunicamycin response over DMSO baseline; activation, % at 10 µM; actives 0.34% (n = 330,000); AID 449763;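 active = at 10 µM dose, activation of 40% or more, normalized to positive control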
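Test system: CHO CHOP reporter cells. Input: 500 CHO-CHOP cells per well. Medium: F12 with 10% FBS. Technique: luciferase luminescence. Measure: percent activation relative to tunicamycin control. Dosing: 10 µM compound, 0.5% DMSO. Timing: 16-18 h cell attachment, then 6 h compound exposure, 37 °C.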
XBP1 UPR activ: adaptive UPR (XBP1) activation. CHO-XBP1 luciferase reporter, IRE1-XBP1 UPR activation, luminescence; percent of tunicamycin response, DMSO as zero. activation, % at 20 µM. actives 0.33% (n = 330,000). AID 463104;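 active = versus positive control, 20 µM dose yields 30% or more activation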
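Material: CHO cell line with stable XBP1 luciferase reporter; buffer or medium: F12 medium containing 10% fetal bovine serum; compound: single point, 20 µM final compound, 1% DMSO; incubation: 6 h treatment, 37 °C; measured by: glow luminescence from Steady-Glo reagent; evaluation: activation, % of tunicamycin; control set: tunicamycin high, DMSO low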
CHOP inh: CHOP inhibition in unfolded protein response; CHO-K1 CHOP-promoter luciferase, tunicamycin-induced, 15-18 h; inhibition, % at 10 µM; actives 3.8% (n = 220,000);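 active = compounds that reduced the stress-induced luciferase reporter signal by more than about 70% of percent inhibition, limit read from the data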
CHOP confirm: confirmation of CHOP induction inhibitors. inhibition, % at 10 µM. shares compounds with CHOP inh. CHO-CHOP promoter luciferase reporter, tunicamycin-induced, luminescence. AID 504437. actives 45% (n = 2,100);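 active = mean of three repeat readings of reporter signal inhibition above a set limit, cut at about 70% in these data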
CHOP UPR conf: confirmation of apoptotic unfolded protein response (CHOP) activators. CHO-CHOP cells, CHOP-luciferase reporter luminescence; percent of tunicamycin response, DMSO as zero. activation, % at 10 µM. shares compounds with CHOP UPR activ. actives 64% (n = 1,000); in the data active = activation above about 33%
GAA30 counter: counter-screen for GAA850 frataxin promoter activators: GAA30 promoter activation | shares compounds with GAA850 FXN act | HEK293 lucGAA30 FXN promoter luciferase, 24 h; DMSO = 0%, 5 µM ipriflavone = 100% | activation, % at 6 µM | actives 66% (n = 1,900) | AID 588350;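 active = mean activation above the mean of solvent-only control wells plus 3 SD, cut at about 22% in these data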;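 note: counterscreen of GAA850 promoter hits where activity marks nonselective or luminescence artifacts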
GAA850 confirm: GAA850 FXN promoter activation confirmation | shares compounds with GAA850 FXN act | HEK293 lucGAA850 FXN promoter luciferase reporter, 24 h; 100% = activation by SAHA | activation, % at 6 µM | actives 86% (n = 1,900) | AID 588351;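 active = mean activation above a set limit taken from the primary screen, cut at about 8% in these data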
Of the large screens only hits and unclear results are named; the others gave an inactive call (follow-up assays come after a bar, where shown).

CCOC(=O)C(O)(c1ccc(NC(=S)NC(=O)c2ccc(Cl)cc2Cl)cc1)C(F)(F)F (stereo not drawn)	none
C[C@@H]1CN([C@@H](C)CO)C(=O)CCCn2cc(nn2)CO[C@H]1CN(C)C(=O)Oc1ccc2ccccc2c1	none (no result: CHOP UPR activ, XBP1 UPR activ, CHOP inh)
CC(C)N1C(=O)/C(=C/C=C/c2ccco2)C(=O)N(Cc2ccco2)C1=O	CHOP UPR activ 45 | CHOP UPR conf 156
CN(CCc1ccccc1)Cc1c[nH]c2ccccc12	CHOP UPR activ 88 (no result: CHOP inh) | CHOP UPR conf inactive
COc1ccc(N2C(=O)/C(=C/c3cccs3)C(=O)NC2=S)cc1	CHOP UPR activ 462, CHOP inh 104 | CHOP confirm inactive | CHOP UPR conf 157
COc1ccc(/C=C2/C(=O)N(Cc3ccco3)C(=O)N(C(C)C)C2=O)cc1	none
CCCCCSc1cc(OC)c(CCNC)cc1OC	none
CN1C(=O)C[N+]([O-])=C(c2ccccc2)c2cc(Cl)ccc21	none (no result: CHOP UPR activ, XBP1 UPR activ, CHOP inh)
CCOC(=O)c1c(-n2c(C)cc(C=C3C(=O)NC(=S)NC3=O)c2C)sc2c1CCCC2	CHOP UPR activ 185, CHOP inh 107 | CHOP confirm 140 | CHOP UPR conf inactive
C[C@H]1CN([C@@H](C)CO)C(=O)CCCn2nncc2CO[C@@H]1CN(C)C(=O)Oc1ccccc1	none (no result: CHOP UPR activ, XBP1 UPR activ, CHOP inh)
O=C1C=CC(=O)C2C1C1(Cl)C(Cl)=C(Cl)C2(Cl)C1(Cl)Cl (stereo not drawn)	none (no result: CHOP UPR activ, XBP1 UPR activ, CHOP inh)
COc1ccc(CN2C(=O)NC(=O)/C(=C\c3ccco3)C2=O)cc1	CHOP inh 105 | CHOP confirm inactive
CCC(C)C1NC(=O)C(NC(=O)C(CC(C)C)N(C)C(=O)C2CCCN2C(=O)C(C)O)C(C)OC(=O)C(Cc2ccc(OC)cc2)N(C)C(=O)C2CCCN2C(=O)C(CC(C)C)NC(=O)[C@H](C)C(=O)[C@H](C(C)C)OC(=O)CC1O (stereo partly drawn)	none (no result: CHOP UPR activ, XBP1 UPR activ, CHOP inh)
CCn1c(O)c(N=Nc2cccc(S(=O)(=O)N3CCOCC3)c2)c(=O)n(CC)c1=S	CHOP UPR activ 41 | CHOP UPR conf inactive
COC(=O)C1=C(c2ccc(OCc3ccccc3)c(F)c2)C[C@@H]2CC[C@H]1N2C	none (no result: CHOP UPR activ, XBP1 UPR activ, CHOP inh)
CC(=O)[C@H]1CCC2C3CC[C@H]4C[C@H](O)CC[C@]4(C)C3CC[C@@]21C (stereo partly drawn)	none (no result: GAA850 FXN act, CHOP UPR activ, XBP1 UPR activ)
COC1C(C)OC(OC2CC(C)(O)Cc3cc4c(c(O)c32)C(=O)c2c(O)cc3c(c2C4=O)OC2OC3(C)C(O)C(N(C)C)C2O)C(OC)C1(C)OC (stereo not drawn)	none (no result: CHOP UPR activ, XBP1 UPR activ, CHOP inh)
CCn1c(O)c(C=Nc2ccc(N3CCOCC3)cc2)c(=O)n(CC)c1=S	none
O=S(=O)(c1cccc2ccccc12)N1Cc2ccccc2-n2nncc2C1	none (no result: CHOP UPR activ, XBP1 UPR activ, CHOP inh)
COCCCn1c(N)c(C(=O)NCCC(C)C)c2nc3ccccc3nc21	CHOP inh 99 | CHOP confirm 99
CCOC(=O)c1c(-n2c(C)cc(/C=C3/C(=O)NC(=O)N(CC)C3=O)c2C)sc2c1CCCC2	none (no result: CHOP inh)
CCCCCn1c(=O)c(C(=O)Nc2ccccc2Cl)c(O)c2ccccc21	none (no result: CHOP inh)
O=C1C2CC(CN3CCCCC23)C2CCCCN12 (stereo not drawn)	none (no result: CHOP UPR activ, XBP1 UPR activ, CHOP inh)
CCOC(=O)c1cccc(C2=C(CNC(=O)c3ccc([N+](=O)[O-])cc3)[C@H]3CC[C@@H](C2)N3Cc2ccccc2)c1	none (no result: CHOP UPR activ, XBP1 UPR activ, CHOP inh)
C[C@H]1CN([C@@H](C)CO)C(=O)CCCn2nncc2CO[C@H]1CN(C)C(=O)Oc1ccc2ccccc2c1	none (no result: CHOP UPR activ, XBP1 UPR activ, CHOP inh)
COc1ccc(N2C(=O)/C(=C/C=C/c3ccccc3[N+](=O)[O-])C(=O)NC2=S)cc1	CHOP UPR activ 355 (no result: GAA850 FXN act) | CHOP UPR conf 90
COC(=O)C1=C(c2ccc(OCc3ccccc3)cc2)C[C@@H]2CC[C@H]1N2C(=O)NCCc1ccc(F)cc1	none (no result: CHOP UPR activ, XBP1 UPR activ, CHOP inh)
O=C1NC(=O)N(c2ccccc2)C(=O)/C1=C/c1ccc(Sc2ccccc2)o1	CHOP inh 104 (no result: CHOP UPR activ, XBP1 UPR activ) | CHOP confirm inactive
CCCCCCCSc1cc(OC)c(CCNC)cc1OC	CHOP inh 100 | CHOP confirm inactive
C[C@@H]1CN([C@H](C)CO)C(=O)CCCn2nncc2CO[C@@H]1CN(C)C(=O)Oc1ccc2ccccc2c1	none (no result: CHOP UPR activ, XBP1 UPR activ, CHOP inh)
C=CCn1c(O)c(C(CC)=Nc2ccc(N(CC)CC)cc2)c(=O)[nH]c1=O	CHOP inh 103 | CHOP confirm 96
CCOC(=O)c1ccc(N=C(C)c2c(O)[nH]c(=O)[nH]c2=O)cc1	none
Cc1cc(C)cc(N2C(=O)NC(=O)/C(=C\c3cccn3-c3ccccc3)C2=O)c1	CHOP UPR activ 189 | CHOP UPR conf 333
O=C(NCC1=C(c2ccc3ccccc3c2)C[C@@H]2CC[C@H]1N2Cc1ccco1)c1nccs1	none (no result: CHOP UPR activ, XBP1 UPR activ, CHOP inh)
OC(c1ccccc1)(c1ccccc1)C1CCNCC1	CHOP inh 108 | CHOP confirm inactive
Cc1ccc(/C=C2\C(=O)NC(=S)N(c3ccc(F)cc3)C2=O)s1	CHOP UPR activ 393, CHOP inh 103 | CHOP confirm inactive | CHOP UPR conf inactive
O=c1[nH]c(=O)n(C2CCCCC2)c(O)c1/C=C/C=Nc1ccccc1	CHOP inh 100 | CHOP confirm inactive
O=c1[nH]c(=O)n(-c2ccccc2)c(O)c1/C=C/C=Nc1ccccc1	none
COC(=O)C(O)(c1ccc(NC(=S)NC(=O)c2ccc(Cl)cc2Cl)c(C)c1)C(F)(F)F (stereo not drawn)	CHOP inh 98 | CHOP confirm 106
COc1cccc(N2C(=O)/C(=C/c3ccc(C)o3)C(=O)NC2=S)c1	CHOP UPR activ 262 (no result: CHOP inh) | CHOP UPR conf inactive
CC(C)C(O)(C(=O)OCC1=CCN2CCC(O)C12)C(C)O (stereo not drawn)	none (no result: CHOP UPR activ, XBP1 UPR activ, CHOP inh)
CCCCCn1c(=O)c(C(=O)Nc2ncccc2C)c(O)c2ccccc21	CHOP UPR activ 46, XBP1 UPR activ 36 (no result: CHOP inh) | CHOP UPR conf inactive
Nc1cc(Cl)c2nonc2c1[N+](=O)[O-]	GAA850 FXN act 43, CHOP inh 108 (no result: CHOP UPR activ, XBP1 UPR activ) | CHOP confirm 121 | GAA30 counter inactive | GAA850 confirm 86
O=c1[nH]c(=S)n(C2CC2)c(O)c1C=Nc1cccc(C(F)(F)F)c1	CHOP UPR activ 46, CHOP inh 95 | CHOP UPR conf 36
CCN1/C(=C\C=C\C2=[N+](CC)c3ccccc3C2(C)C)C(C)(C)c2ccccc21	CHOP UPR activ 46, CHOP inh 103 | CHOP confirm 140 | CHOP UPR conf inactive
